Assay outcomes: PubChem BioAssay, several laboratories
MC4R ag barr: human MC4R agonism via beta-arrestin; U2OS MC4R beta-arrestin complementation, luminescence; percent of melanotan II response, DMSO zero; actives 0.98% (n = 360,000); activation, % at 8.9 µM;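 active = activation above a per-plate cutoff, the mean activation of sample wells on that plate plus 3 SD, cut at about 8% in these data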
Myeloid diff 2: promotes myeloid progenitor differentiation. ER-HoxA9 myeloid progenitors, lysozyme-GFP differentiation, flow cytometry. calls only at 10 µM. actives 1% (n = 360,000). AID 624256;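 active = normalized GFP-positive differentiation at or above the plate's own cutoff, the solvent-only control mean plus 3 SD; inconclusive = no clear call, values can overlap the other calls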;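 note: cells exposed to compound for four days before flow analysis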
EBI2 antag: antagonists of human EBI2 receptor; P32249; EBI2 beta-arrestin recruitment, luminescence, 7a,25-OHC stimulated; inhibition, % at 5 µM; actives 0.81% (n = 360,000); AID 651636; in the data active = inhibition above about 38%;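 note: enzyme fragment complementation signal reports receptor beta-arrestin coupling in cells; 0% = agonist plus DMSO wells and 100% = wells without agonist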
Exocytosis inh: blocks lytic granule exocytosis; TALL-104 LAMP-1 surface exposure, flow cytometry; cells stimulated with thapsigargin and PMA; inhibition, % at 10 µM; actives 0.66% (n = 360,000); AID 651702;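 active = inhibition above about 55%, limit read from the data; inconclusive = no clear call, values can overlap the other calls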
MC4R antag cAMP: blocks human MC4R cAMP signaling. P32245. actives 0.48% (n = 360,000). AID 540295. MC4R-expressing cells, MTII-stimulated cAMP, LANCE TR-FRET. inhibition, % at 6.5 µM;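 active = inhibition above its plate's cutoff, the mean of tested wells on that plate plus 3 SD, cut at about 29% in these data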;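 note: 0% = Melanotan II alone and 100% = Melanotan II plus saturating MCL0020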
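system = U2OS cells with stable human MC4R expression | also added = Melanotan II challenge after compound preincubation | dosing = one concentration, 6.5 µM nominal | incubation = compound 30 min, challenge 1 h, detection 1 h | measured by = TR-FRET with Eu-cAMP and labeled anti-cAMP, 671 nm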
MC4R barr ag: human MC4R beta-arrestin agonism confirmation; shares compounds with MC4R ag barr; actives 31% (n = 2,400); activation, % at 8.9 µM; U2OS MC4R beta-arrestin recruitment, luminescence; scaled DMSO 0%, Melanotan II 100%;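 active = mean activation across replicates above the hit cutoff set in the earlier primary screen, cut at about 8% in these data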
MOR DOR agonist: OPRM1-OPRD1 heterodimer agonism counter-screen. shares compounds with MC4R ag barr. U2OS PathHunter beta-arrestin, beta-gal luminescence; percent of deltorphin B response, DMSO zero. activation, % at 9.2 µM. actives 5.8% (n = 2,400);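 active = mean activation across replicates exceeds the hit threshold derived in the earlier primary screen, cut at about 18% in these data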;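 note: 100% = deltorphin B at 0.9 µM final and 0% = DMSO alone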
Target sequence (P35372 whole entry, looked up): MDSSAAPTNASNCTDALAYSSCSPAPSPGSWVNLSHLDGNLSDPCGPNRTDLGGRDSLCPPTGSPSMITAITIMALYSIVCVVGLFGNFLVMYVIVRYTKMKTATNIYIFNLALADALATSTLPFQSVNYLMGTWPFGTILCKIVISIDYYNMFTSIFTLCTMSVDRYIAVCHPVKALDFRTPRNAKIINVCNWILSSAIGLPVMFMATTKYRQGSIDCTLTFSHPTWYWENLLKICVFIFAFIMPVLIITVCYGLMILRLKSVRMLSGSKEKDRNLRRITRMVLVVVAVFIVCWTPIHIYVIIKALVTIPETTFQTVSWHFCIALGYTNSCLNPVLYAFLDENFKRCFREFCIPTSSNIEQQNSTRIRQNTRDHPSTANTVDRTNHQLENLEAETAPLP
Target sequence (P41143 whole entry, looked up): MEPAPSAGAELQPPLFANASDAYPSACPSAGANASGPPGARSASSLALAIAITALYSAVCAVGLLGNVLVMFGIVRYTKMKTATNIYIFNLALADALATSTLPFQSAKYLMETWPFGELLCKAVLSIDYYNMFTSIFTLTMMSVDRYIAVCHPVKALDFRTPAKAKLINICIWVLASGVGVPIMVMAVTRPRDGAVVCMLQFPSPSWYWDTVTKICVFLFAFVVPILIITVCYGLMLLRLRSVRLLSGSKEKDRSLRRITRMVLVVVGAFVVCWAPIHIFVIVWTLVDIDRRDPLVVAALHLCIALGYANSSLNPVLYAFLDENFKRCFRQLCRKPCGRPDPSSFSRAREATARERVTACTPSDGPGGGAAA
* marks the source's active call; other numbers are inactive results; i = inactive; ? = inconclusive; · = no result shown. A selection: hits, their analogues and other compounds. The true share with any hit is near 3.7%.

SMILES	MC4R ag barr	Myeloid diff 2	EBI2 antag	Exocytosis inh	MC4R antag cAMP	MC4R barr ag	MOR DOR agonist
O=C(Nc1ccccn1)c1cc(-c2cccc(Cl)c2)nc2ccccc12	0	i	8	-2	11	·	·
O=C(OCC(=O)c1c[nH]c2ccccc12)c1cc2ccccc2cc1O	12*	i	-5	-3	-1	3	3
COc1ccc(C2(C)NC(=O)N(CC3CCCCC3)C2=O)cc1 (centres undefined)	2	i	-3	13	9	·	·
COc1ccc(NC(=O)c2cc3c(Cl)nc4ccccc4c3s2)cc1OC	11*	i	8	-1	5	7	8
CCOC1=C2[C@H](c3ccccc3)N(S(=O)(=O)c3ccc(C)cc3)C(C(C)(C)C)[C@H]2C(C#N)(C#N)C(C#N)(C#N)C1 (some centres undefined)	·	?	25	47	·	·	·
CC(=O)Nc1ccc(NC(=O)C2Cc3c(-c4ccc5c(c4)OCO5)ccnc3O2)cc1 (centres undefined)	-2	i	-8	-5	3	·	·
CC(C)NC(=O)Nc1ccc2c(c1)C(=O)N([C@H](C)CO)C[C@H](C)[C@@H](CN(C)S(=O)(=O)c1cn(C)cn1)O2	0	i	-6	0	4	·	·
COc1ccc(-c2cnc3c(NC(C)=O)cc(-c4cc(F)ccc4OC)cn23)cc1OC	19*	?	6	17	-19	27*	2
O=C(CN1CCN(S(=O)(=O)c2ccc(Cl)c(Cl)c2)CC1)N1CCCC1	-1	i	-7	2	-3	·	·
O=C(CN1C(=O)CCC1=O)Nc1ccc2c3c(cccc13)CC2	0	i	-8	-3	3	·	·
COc1ccc(NC(=O)CSc2ccc(-c3cccs3)nn2)c(OC)c1	14*	i	-10	3	-2	0	2
Cn1c(SCC(=O)Nc2ccc3c(c2)CCC3)nnc1C1CC1	0	i	-1	-10	5	·	·
Cc1cc(C(C)(C)CC(C)(C)C)ccc1OCCOCC[N+](C)(C)Cc1ccccc1	25*	i	-1	12	11	37*	29*
C[C@H](CO)N1C[C@H](C)[C@@H](CN(C)S(=O)(=O)c2cn(C)cn2)Oc2c(NS(=O)(=O)c3ccc(F)cc3)cccc2C1=O	0	i	-1	-7	6	·	·
C#CCn1c(=NC(=O)c2cccs2)sc2cccc(OCC)c21	24*	i	4	-6	19	4	2
COc1cc(OC)nc(Nc2nc(C(N)Cc3ccc(C(F)(F)F)cc3)cs2)n1 (centres undefined)	29*	i	4	41	9	7	13
COc1cc(/C=N/NC(=O)c2nc(-c3ccccc3)n(-c3ccccc3)n2)ccc1O	-2	i	6	8	23	·	·
O=C(Nc1ccc2c(c1)OCCO2)C(c1ccnc2ccccc12)n1c(=O)c(-c2ccco2)nc2ccccc21 (centres undefined)	·	i	2	-2	·	·	·
O=C(Nc1ccc2oc(=O)ccc2c1)c1ccc(-c2cccc(Cl)c2)o1	20*	i	24	3	21	0	8
C=CC[C@@H](CC(=O)N[C@@H](CO)Cc1ccccc1)C(=O)N[C@@H](COC(=O)[C@@H](CC=C)Cc1ccc(F)cc1)Cc1c[nH]c2ccccc12	20*	i	19	2	14	4	13
CC(=O)c1ccc2c(c1)CC1(C2)Cc2cc3c(cc2C1)C(=O)CC3 (centres undefined)	0	·	-2	1	-7	·	·
O=C1COc2ccc(C(=O)COC(=O)CCSc3ccc(Cl)cc3)cc2N1	19*	i	5	0	6	4	8
COc1ccc2c(c1)/C(=C/c1cc(OC)c(OC)c(OC)c1)C(=O)N2	-1	·	12	4	-48	·	·
Cc1ccc(S(=O)(=O)Nc2ccc(C(=O)NCc3cccnc3)cc2)cc1	-3	i	-2	-3	-3	·	·
CC(/C=C/C=C/c1ccccc1)=N/NC(=O)CNc1ccccc1C	14*	i	8	-3	-14	29*	10
SMILES	MC4R ag barr	Myeloid diff 2	EBI2 antag	Exocytosis inh	MC4R antag cAMP	MC4R barr ag	MOR DOR agonist
NC1=NC[C@@H](Cc2ccc(O)cc2)N1CCc1cc(C(F)(F)F)cc(C(F)(F)F)c1	2	i	-5	-10	3	·	·
Cc1cccc([C@@H]2[C@@H]3C(=O)N(Cc4ccccc4)C(=O)[C@@H]3[C@]3(Cc4ccccc4)C(=O)N(c4ccc(C(F)(F)F)cc4)C(=O)N23)c1	1	i	-6	2	11	·	·
O=C1N/C(=N\N=C\c2cccs2)SC1Cc1ccc(Cl)c(Cl)c1 (centres undefined)	10*	i	-16	0	4	-2	4
O=C(CO/N=C/c1ccccc1OC(F)F)N1CCc2ccccc21	11*	i	-1	0	24	-2	10
CCC(=O)NC(=S)Nc1ccc(NC(=O)c2ccc(C)c([N+](=O)[O-])c2)cc1	11*	i	-1	-9	11	0	7
CC1CCc2sc(C(=O)Nc3nnc(SCc4ccc(F)cc4)s3)cc2C1 (centres undefined)	33*	i	8	2	3	12*	2
C=CCN1C(=O)C(Cc2ccc(OC)cc2)S/C1=N\N=C\c1cccs1 (centres undefined)	9.9*	i	0	-6	-1	9.7*	2
O=C(CC[C@H]1O[C@@H](n2ccc(=O)[nH]c2=O)[C@H](O)[C@@H]1O)N[C@@H](Cc1ccccc1)C(=O)NCC1CCCCC1	·	i	-2	-4	·	·	·
C[C@@H](CC#N)CN1CC[C@H](C(C)(C)C)CCC1=O	-1	i	-12	3	5	·	·
Cc1ccc(-c2nc3ccc(C)cn3c2CC2CCCCC2)cc1	·	i	0	15	·	·	·
CCCCNC(=O)C1C(c2ccc(C(F)(F)F)cc2)=Nc2ccccc2N1C(C)=O (centres undefined)	·	i	12	-9	·	·	·
Cn1c(SCC(=O)Nc2cccc(Br)c2)nnc1-c1cc2ccccc2o1	11*	i	3	4	3	2	1
CCC(C)(C)c1ccc(OCCCC[n+]2cccc(C)c2C)c(C(C)(C)CC)c1	23*	?	-6	25	3	22*	15
CN(C)c1ccc(/C=C2\SC(N3CCCCC3)=NC2=O)cc1	-2	i	34	2	-12	·	·
S=c1[nH]nc(COc2ccc(Cl)cc2)n1C1CCCCC1	11*	i	0	0	4	1	7
CCOc1ccc(C(=O)Nc2cccc([N+](=O)[O-])c2)cc1Br	15*	i	9	-1	-10	4	8
O=C1N/C(=C/c2cccn2-c2ccccc2)C(=O)N1Cc1ccc(F)cc1	17*	i	7	4	-7	2	5
